Measured values taken from the EternaBench riboswitch data.

Tested on: MS2 coat protein
Assay: apparent Kd, MS2 coat protein; higher = weaker binding; RNA-MaP array; tryptophan 2.4 mM where present
Outline: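 Stalled E. coli RNA polymerase transcribed the designs on Illumina sequencing-chip clusters. SNAP-549-labelled MS2 coat protein was titrated from 0.7 or 1.5 nM, doubling to 3 µM, without and then with constant ligand, in 100 mM Tris-HCl pH 7.5, 80 mM KCl, 4 mM MgCl2, BSA, DTT, yeast tRNA and Tween-20. Per-cluster binding curves were fitted to green signal normalised to red-channel RNA signal and control-cluster median Fmax. The apparent Kd is the median of the filtered fits.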

[1] = designed as: OFF switch for tryptophan, no ligand
[2] = ligand present: tryptophan, designed as: OFF switch for tryptophan
[3] = designed as: ON switch for tryptophan, no ligand
[4] = ligand present: tryptophan, designed as: ON switch for tryptophan

AGAUGAGUCACGGCCGCCACUCUUAUCAGGAUCACCCAUGGUUAACAUGAGGAUCACCCAUGUCUGAGGACCGGGUGAUGAGCAU
apparent Kd [1]: 21.6 nM | apparent Kd [2]: 23.9 nM

AGACCCUUCACGGCCGCCACUCAUUUUAAGUAGAGAGAGUACAUGAGGAUCACCCAUGUGAGAGAGAGGACCGGGUGAGAUAUUA
apparent Kd [3]: 17.5 nM | apparent Kd [4]: 19.6 nM

UCGGUGCUCUACAUGAGGAUCACCCAUGUCCGAGGACCGGUACGGCCGCCACUCGCAAUCAAACAGACGUGGGCCAACUUUGCGU
apparent Kd [1]: 10.3 nM | apparent Kd [2]: 13.6 nM

AGCGUGCAUCGGAAAACGAUGUACGCAAAUCGAGGACCGGUACGGCCGCCACUCGUCCUCAACAUGAGGAUCACCCAUGUAAUAA
apparent Kd [1]: 19.1 nM | apparent Kd [2]: 34.7 nM

GAUUAAACAUGAGGAUCACCCAUGUAUAUACGAGGACCGGUACGGCCGCCACUCGAAAACGAGUAUCCUCGAAUAAACAUGAUAA
apparent Kd [3]: 37.2 nM | apparent Kd [4]: 67 nM

GUUAUAACAAAAGUUGUAACAGUGGGUGAACGAGGACCGGUACGGCCGCCACUCGGACAUGAGGAUCACCCAUGUCCAUGUGAAA
apparent Kd [1]: 16.2 nM | apparent Kd [2]: 40.2 nM

AGAUUCGACACGGCCGCCACUCUACACGGAUUUCCGAGUGUCGAACAUGAGGAUCACCCAUGUGGGAGGACCGGGUGUUGAGUCU
apparent Kd [1]: 437 nM | apparent Kd [2]: 1030 nM

AUCUAUAGAGCGGCCGCCACUGAAUACAUGAGGAUCACCCAUGUAAUGUUAAGGUGGUCCUAGCUCAGGACCGGGCUCUAUAGAU
apparent Kd [1]: 36.5 nM | apparent Kd [2]: 22.2 nM

CAUGCCAGGGCGGCCGCCACUGUGGCUACGGUACAUGAGGAUCACCCAUGUUUGUGGUUGAUCUACAGGACCGGGCCCUAGCACG
apparent Kd [3]: 118 nM | apparent Kd [4]: 238 nM

GAUCAAAGAUCACAUGAGGAUCACCCAUGUCGAGGACCGGUACGGCCGCCACUCGCGGCGGUGAAAAUAGAUACAAAGUAUCUAU
apparent Kd [1]: 77.6 nM | apparent Kd [2]: 347 nM

CUACAUUUGUAGAAACCGGUCAACAAUAAUCGAGGACCGGUACGGCCGCCACUCGUAUAAUUUAUUACAUGAGGAUCACCCAUGU
apparent Kd [3]: 13.7 nM | apparent Kd [4]: 13.8 nM

AACUACUCGAGGUGAUCCUACGAGUGGCAACGAGGACCGGUACGGCCGCCACUCGAAUAAACAUGAGGAUCACCCAUGUACAAAU
apparent Kd [3]: 81 nM | apparent Kd [4]: 83.7 nM

AGUAUUGGAAACAGUACUAGUGAUCCGGUCCGAGGACCGGUACGGCCGCCACUCGAAUUAAAUAAACAUGAGGAUCACCCAUGUA
apparent Kd [1]: 16.8 nM | apparent Kd [2]: 46.1 nM

UUUGUAAUUGUCUGGUAGAUUUAUUUAUUUCGAGGACCGGUACGGCCGCCACUCGUUAAUUACAUGAGGAUCACCCAUGUUAGCU
apparent Kd [1]: 13.4 nM | apparent Kd [2]: 13.2 nM

GAGUACACUACGGCCGCCACUCAAGGAGCUACAUAGCUCCUAGACAUGAGGAUCACCCAUGUACCGAGGACCGGGUAGAUCCUUA
apparent Kd [3]: 187 nM | apparent Kd [4]: 97.3 nM

GGGCGCUAUCCCGCGAGGGAUAGCGUUCGUCGAGGACCGGUACGGCCGCCACUCGAACGAGUGGUGACAUGAGGAUCACCCAUGU
apparent Kd [1]: 50.2 nM | apparent Kd [2]: 68.8 nM

GGUUGAUGACAUGAGGAUCACCCAUGUAGGCGAGGACCGGUACGGCCGCCACUCGACAUGAGGAUCACCCAUGUCGGCGUCCGUG
apparent Kd [1]: 15.2 nM | apparent Kd [2]: 26.2 nM

ACAUGACAACAUGAGGAUCACCCAUGUCAUCGAGGACCGGUACGGCCGCCACUCGGUCAAUAUGAUACUUGUCAUGAACAUGAGG
apparent Kd [1]: 18.7 nM | apparent Kd [2]: 23.5 nM

AAUAAUAGGUGAUCCUAACGAGUGGCAUAACGAGGACCGGUACGGCCGCCACUCGAACAUGAGGAUCACCCAUGUAGUCACUCGA
apparent Kd [3]: 189 nM | apparent Kd [4]: 362 nM

CUGUGUCCUUCGGCCGCCACUACAUGAGGAUCACCCAUGUCGUUACGGCUCCCAAUGACGCUUUGUAGGACCGGGAAGGAGUAUG
apparent Kd [1]: 10.3 nM | apparent Kd [2]: 15.8 nM

AAUGGCCGUACCGGAAGGGUGAUCCUCAAACGAGGACCGGUACGGCCGCCACUCGAUAACAUGAGGAUCACCCAUGUAAUAAUAA
apparent Kd [1]: 331 nM | apparent Kd [2]: 389 nM

GUUAUAUCAAAAGAUGUAACAGUGGGUGAACGAGGACCGGUACGGCCGCCACUCGGACAUGAGGAUCACCCAUGUCCAUGUGAAA
apparent Kd [1]: 17.9 nM | apparent Kd [2]: 37.1 nM

CGUAUUGGAAACAGUACGAGUGAUCCGGUCCGAGGACCGGUACGGCCGCCACUCGAAAAUAAAUAACAUGAGGAUCACCCAUGUA
apparent Kd [1]: 16.7 nM | apparent Kd [2]: 23.9 nM

AGAUGAGUCACGGCCGCCACUCUUCACAGGUUCACCCUUGGUUAACAUGAGGAUCACCCAUGUGGGAGGACCGGGUGAUGAGCAU
apparent Kd [1]: 13.7 nM | apparent Kd [2]: 33.4 nM

UAAACUACACAUGAGGAUCACCCAUGUGGCCGAGGACCGGUACGGCCGCCACUCGUGUGUUAAUAAAAGAACCGCAAAGUUCUGU
apparent Kd [3]: 268 nM | apparent Kd [4]: 83.3 nM

AAUGGUCGUACUGGAAUGGUGAUCCUCAAACGAGGACCGGUACGGCCGCCACUCGAUAACAUGAGGAUCACCCAUGUAAUAAUAA
apparent Kd [1]: 40.7 nM | apparent Kd [2]: 20.8 nM

AGUCUGGACUCGGCCGCCACUCGUGAUGCUUUGGCACAUGAGGAUCACCCAUGUGGUCGGCCUUAGAGGACCGGGAGUACCAGCU
apparent Kd [3]: 56.4 nM | apparent Kd [4]: 12.9 nM

GGGUGGUAGGCGGCCGCCACUGAUUUUUAUUUAUAGAUGACAUGAGGAUCACCCAUGUUGAUAUGCAGGACCGGGCCUGUUGUUG
apparent Kd [3]: 15.1 nM | apparent Kd [4]: 13.2 nM

GGGAGGGAGGCGGCCGCCACUGAUUUUCAUAUAUAUAUAACAUGAGGAUCACCCAUGUAGAUAUGCAGGACCGGGCCUUUUUUUU
apparent Kd [3]: 20.5 nM | apparent Kd [4]: 17.6 nM

GCUAGGUCUACGGCCGCCACUAGACGUGGGUAAGACAUGAGGAUCACCCAUGUACUACGGGCGCUUAGGACCGGGUAGACCUAGC
apparent Kd [3]: 204 nM | apparent Kd [4]: 17.5 nM

CUACAUUUGUAGAAACCGGUCACCAUUAUUCGAGGACCGGUACGGCCGCCACUCGUAUCAUGUGAUACAUGAGGAUCACCCAUGU
apparent Kd [3]: 28.8 nM | apparent Kd [4]: 28.5 nM

GGUAUGUAUUCGGAAACGAAUGCAUACCAACGAGGACCGGUACGGCCGCCACUCGGGCGGCGAUCACAUGAGGAUCACCCAUGUA
apparent Kd [1]: 45.7 nM | apparent Kd [2]: 46.7 nM

CUAUAAGUACCGGUCCUCAGAUCCUCAUGACGAGGACCGGUACGGCCGCCACUCGAAACAUGAGGAUCACCCAUGUAAUAAUAUC
apparent Kd [1]: 20.7 nM | apparent Kd [2]: 18.6 nM

CACAGUGCGAAAUUGAAUUCGCACGAUCCUCGAGGACCGGUACGGCCGCCACUCGCGCGGGUCGUACAUGAGGAUCACCCAUGUC
apparent Kd [3]: 257 nM | apparent Kd [4]: 368 nM

ACAUUGCGCUCGGCCGCCACUGGCUUAUGAUUAUAAGCAUUAAUGAACAUGAGGAUCACCCAUGUCAGGACCGGGAGCGAACCAU
apparent Kd [3]: 14 nM | apparent Kd [4]: 16.6 nM

GCUAGGUCUACGGCCGCCACUAGACGUGGGUAAGACAUGAGGAUCACCCAUGUACUACAGGCGGAUAGGACCGGGUAGACCUAGC
apparent Kd [3]: 114 nM | apparent Kd [4]: 14.3 nM

GCUACAUGAGGAUCACCCAUGUAUGCGAGUCGAGGACCGGUACGGCCGCCACUCGCUUAACAUGAGGAUCACCCAUGUUACUCGC
apparent Kd [3]: 64.6 nM | apparent Kd [4]: 31.1 nM

AAAACAUGAGGAUCACCACAUGACAUGAGGCGAGGACCGGUACGGCCGCCACUCGACAUACAUGAGGAUCACCCAUGUUUGUUGU
apparent Kd [1]: 217 nM | apparent Kd [2]: 269 nM

GCGCGGCGAGUGCGGCGUGUUCCGCUCCGUCGAGGACCGGUACGGCCGCCACUCGACAUGAGGAUCACCCAUGUCGCCGCGCGUC
apparent Kd [1]: 12.1 nM | apparent Kd [2]: 12.3 nM

AAUAACAUGAGGAUCACCCAUGUAAGUAAACGAGGACCGGUACGGCCGCCACUCGAAUAAAUAAAGUACCGGUAAGAUCCAUAGA
apparent Kd [3]: 21.3 nM | apparent Kd [4]: 23.9 nM

CUUAUAUAUACGGCCGCCACUUACUCAUGAGGUAACAACAUGAGGAUCACCCAUGUUUGAGGAUCAAGGACCGGGUAUAUAUAAG
apparent Kd [3]: 25.3 nM | apparent Kd [4]: 18.2 nM

ACAUGUUGGUGGUAUCUACGAAGGCGGAAACGAGGACCGGUACGGCCGCCACUCGGCGACAUGAGGAUCACCCAUGUGGUUAAGA
apparent Kd [1]: 72 nM | apparent Kd [2]: 46.4 nM

CAAAAUUUAACGGCCGCCACUUACUCAUGAGGUAACAACAUGAGGAUCACCCAUGUUUGAGGAUCAAGGACCGGGUUAAAUUUUG
apparent Kd [3]: 30.6 nM | apparent Kd [4]: 18.2 nM

CCUAUCCAGUCGGCCGCCACUGACCAUUUGGAACAGUGGGUGAAAACAUGAGGAUCACCCAUGUACAGGACCGGGACUGUAUAGG
apparent Kd [1]: 11.6 nM | apparent Kd [2]: 42 nM

AGCACUGUGACGGCCGCCACUACAUAAAUAGGGUGGUCAGGUUCAUUACAUGAGGAUCACCCAUGUAGGACCGGGUCUCAGUGCA
apparent Kd [1]: 9.99 nM | apparent Kd [2]: 9.55 nM

AAGGCACGAGACAUGAGGAUCACCCAUGUUCGAGGACCGGUACGGCCGCCACUCGGUGGACUCAUGGUAAAGCCGGUGAGCCAAA
apparent Kd [3]: 19.4 nM | apparent Kd [4]: 37.2 nM
